Laboratory results: PubChem BioAssay
The source made the active and inactive calls.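 How the source made its calls, unless noted: active means fluorescence slope higher than the sample average by over 3 SD (cut at about -0.22 in these data, passing the limit was not always enough); inactive means the rest.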

How the values were obtained:
[1] = inhibitors of TNFa-induced NFkB p65 translocation, primary screen, imaging, HUVEC, MLSMR starter and 10KST1 sets (AID 438;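 active means inhibition above 20% together with a positive visual image hit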;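 further: compound added about 3h40 before a 20 min TNFalpha stimulation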;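 on inhibition: signal is the nuclear over cytoplasmic p65 intensity ratio per well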); conditions: HUVEC TNFa-induced p65 nuclear translocation; cell count: measured here: nuclei count (cytotoxicity indicator), at 2.08 µM; inhibition: at 2 µM, stronger effect = higher value, 0% TNFa-plus-vehicle, 100% no-TNFa wells
[2] = endothelial E-selectin expression blockers – imaging, HUVEC, immunofluorescence, MLSMR starter and 10KST1 sets, primary screen (AID 487;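 active means visually confirmed hit in the image check and inhibition above 20%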;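 on inhibition: signal is fraction of cell area covered by stained E-selectin grains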;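 on nuclei count: 100% = median nuclei count of all wells on the same plate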); conditions: HUVEC TNFalpha-induced E-selectin immunofluorescence imaging, at 2 µM; inhibition: stronger effect = higher value; nuclei count: measured here: cell number, toxicity
[3] = Primary imaging screen for DUSP6 inhibitors that restore phospho-Erk in transfected HeLa cells, chemical complementation (AID 609;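 active means compounds giving at least 50% inhibition in the cell-based MKP-3 phosphatase rescue imaging test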;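 on inhibition: phospho-Erk level distribution per well compared with pooled transfected vehicle control wells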); conditions: HeLa MKP-3 transfected, phospho-Erk imaging KS statistic, at 10 µM, cells stimulated with TPA for 15 min
[4] = target: Dual specificity protein phosphatase 6 (Homo sapiens) (UniProt Q16828); assay: as above; conditions: HeLa MKP-3 transfected, phospho-Erk imaging KS statistic; at 10 µM; stronger effect = higher value; cells stimulated with TPA for 15 min
[5] = target: Voltage-gated potassium channel subunit beta-2 (Rattus norvegicus) (UniProt P62483); assay: inhibitors of rat Kvbeta2 reductase activity – biochemical, NADPH fluorescence, primary screen (AID 622); conditions: recombinant KvBeta, 4-cyanobenzaldehyde reduction, at 10 µM, stronger effect = higher value;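 further: slope of raw intensity against log time taken from 70 to 1610 s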
[6] = target: Voltage-gated potassium channel subunit beta-2 (Rattus norvegicus) (UniProt P62483); assay: enhancers of rat Kvbeta2 NADPH turnover – biochemical, NADPH fluorescence, primary screen (AID 623;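 active means NADPH fluorescence slope more negative than the mean of all samples by about 3 SD, 99.7% confidence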;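 further: fluorescence intensity change per second fitted from 20 to 320 s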); conditions: Recombinant KvBeta, NADPH fluorescence decrease slope, 10 min; at 10 µM; stronger effect = lower value
[7] = target: Alpha-2C adrenergic receptor (Homo sapiens) (UniProt P18825); assay: compounds altering alpha2C-coupled GIRK flux – cell-based, HEK293 alpha2C/GIRK1/2, thallium flux, primary screen (AID 624;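 active means fluorescence slope after compound addition differing from the mean of all screened samples at 99.7% confidence, in either direction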;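 further: slope of fluorescence ratio to pre-addition baseline per second over 15 to 24 s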); conditions: thallium flux BTC fluorescence, at 10 µM, actives lie on both sides
[8] = inhibitors of larval lipid processing in zebrafish, primary screen, whole organism, PED6 fluorescence, gall bladder and intestine (AID 686;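 active means a full or partial loss of lipid-probe fluorescence in the fish gall bladder, intestine or both, judged by eye; inactive means no fluorescence loss, or compound toxic to the fish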;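 further: larvae 5 to 7 days old with five fish per well; signal comes from phospholipase A2 cleavage of quenched PED6 carried via bile; overnight exposure to compound and PED6 before scoring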); conditions: Zebrafish larvae PED6 lipid processing, fluorescence scoring; screened at 20 µM (by protocol)
In short: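 system = live zebrafish larvae aged 5-7 days, whole organism | probe or stimulus = ingested quenched lipid PED6 at 100 nM | doses = 20 µM single dose | timing = overnight exposure | detection = fluorescence microscopy with visual scoring of gall bladder and intestine | read-out = visual per-well fluorescence inhibition score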

[9] = loss of swimming-algae plug formation – whole organism, Chlamydomonas reinhardtii, WT vs cilia-less mutant, absorbance, 96-well, primary screen (AID 463189;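 active means inhibition at or above 50% relative to wild type and mutant plate controls; inactive means inhibition below 50%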;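 further: 0% = wild type cc124 cells in DMSO and 100% = ciliumless bld1 mutant cells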); conditions: Chlamydomonas reinhardtii gravitaxis, OD600 absorbance, 2 days; at 10 µM; stronger effect = higher value
[10] = measured here: cell density z-score
[11] = measured here: nuclear c-Myc green intensity z-score
[12] = measured here: nuclear pErk red intensity z-score, stronger effect = higher value

Sequence of Voltage-gated potassium channel subunit beta-2 (Rattus norvegicus) (P62483 whole entry, looked up): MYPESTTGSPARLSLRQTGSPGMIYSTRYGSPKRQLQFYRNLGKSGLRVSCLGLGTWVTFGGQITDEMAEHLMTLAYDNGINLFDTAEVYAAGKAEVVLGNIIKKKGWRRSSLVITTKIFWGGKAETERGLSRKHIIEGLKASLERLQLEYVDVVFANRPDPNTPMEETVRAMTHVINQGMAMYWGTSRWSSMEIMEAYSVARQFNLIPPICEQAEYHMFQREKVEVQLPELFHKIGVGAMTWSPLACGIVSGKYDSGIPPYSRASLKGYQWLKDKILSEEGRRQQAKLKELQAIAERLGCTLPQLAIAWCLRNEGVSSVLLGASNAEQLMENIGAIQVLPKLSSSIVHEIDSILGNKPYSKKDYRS
Sequence of Dual specificity protein phosphatase 6 (Homo sapiens) (Q16828 whole entry, looked up): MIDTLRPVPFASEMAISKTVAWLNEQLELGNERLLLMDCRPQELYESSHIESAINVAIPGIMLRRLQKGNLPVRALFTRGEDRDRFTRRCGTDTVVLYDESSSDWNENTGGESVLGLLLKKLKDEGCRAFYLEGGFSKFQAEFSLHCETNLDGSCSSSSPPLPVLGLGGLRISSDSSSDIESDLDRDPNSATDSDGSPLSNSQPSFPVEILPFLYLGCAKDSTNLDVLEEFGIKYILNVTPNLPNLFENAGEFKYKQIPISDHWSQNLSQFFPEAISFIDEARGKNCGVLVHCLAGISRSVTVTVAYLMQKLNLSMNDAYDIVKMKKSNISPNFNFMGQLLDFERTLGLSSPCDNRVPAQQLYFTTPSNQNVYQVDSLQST
Sequence of Alpha-2C adrenergic receptor (Homo sapiens) (P18825 whole entry, looked up): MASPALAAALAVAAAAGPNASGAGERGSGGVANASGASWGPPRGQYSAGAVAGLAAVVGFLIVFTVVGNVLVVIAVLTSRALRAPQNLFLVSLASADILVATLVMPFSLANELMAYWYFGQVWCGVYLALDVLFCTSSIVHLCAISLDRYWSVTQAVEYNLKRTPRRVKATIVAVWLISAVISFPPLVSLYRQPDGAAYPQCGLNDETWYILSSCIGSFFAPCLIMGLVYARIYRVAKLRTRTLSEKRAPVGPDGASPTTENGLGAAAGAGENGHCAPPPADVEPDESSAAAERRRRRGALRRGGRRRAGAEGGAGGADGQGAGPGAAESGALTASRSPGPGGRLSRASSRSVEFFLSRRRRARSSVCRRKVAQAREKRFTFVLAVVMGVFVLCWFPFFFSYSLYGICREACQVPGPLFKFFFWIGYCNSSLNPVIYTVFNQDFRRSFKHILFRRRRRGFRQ

COc1ccc2[nH]c(C)c(C(=O)CN3CCc4cc(OC)c(OC)cc4C3)c2c1
cell count [1]: 520 | inhibition [1]: 3.2% (inactive) | inhibition [2]: 7.5% (inactive) | nuclei count [2]: 117% | z-score [3, 10]: -1.28 | z-score [3, 11]: 1.53 | z-score [3, 12]: -1.2 | inhibition [4]: -8.76% (inactive) | fluorescence slope [5]: -0.205 (inactive) | NADPH fluorescence slope [6]: -2e-05 (inactive) | slope [7]: 0.00464 (inactive) | outcome [8]: inactive | inhibition [9]: 22.2% (inactive)

COc1ccc(C(CC(=O)O)NC(=O)OC(C)(C)C)cc1 (stereo unspecified)
cell count [1]: 352 | inhibition [1]: -12.3% (inactive) | inhibition [2]: -60.6% (inactive) | nuclei count [2]: 167% | z-score [3, 10]: 0.0535 | z-score [3, 11]: 0.856 | z-score [3, 12]: 1.62 | inhibition [4]: -7.01% (inactive) | fluorescence slope [5]: -0.414 (inactive) | NADPH fluorescence slope [6]: -0.000134 (inactive) | slope [7]: 0.00454 (inactive) | outcome [8]: inactive | inhibition [9]: -3.6% (inactive)

O=C1[C@@H]2[C@H](C(=O)N1n1cnnc1)[C@H]1C=C[C@@H]2C1
cell count [1]: 618 | inhibition [1]: -4.3% (inactive) | inhibition [2]: -49.4% (inactive) | nuclei count [2]: 143% | z-score [3, 10]: -1.23 | z-score [3, 11]: -0.0869 | z-score [3, 12]: -0.601 | inhibition [4]: 4.25% (inactive) | fluorescence slope [5]: -0.529 (inactive) | NADPH fluorescence slope [6]: -6.9e-05 (inactive) | slope [7]: 0.00514 (inactive) | outcome [8]: inactive | inhibition [9]: 13.5% (inactive)

Clc1ccc(-c2nn3c(-c4cccc(Cl)c4)nnc3s2)cc1
cell count [1]: 603 | inhibition [1]: -0.1% (inactive) | inhibition [2]: -90.1% (inactive) | nuclei count [2]: 150% | z-score [3, 10]: -0.779 | z-score [3, 11]: 0.764 | z-score [3, 12]: -0.704 | inhibition [4]: -2.47% (inactive) | fluorescence slope [5]: -0.42 (inactive) | NADPH fluorescence slope [6]: -9.2e-05 (inactive) | slope [7]: 0.00631 (inactive) | outcome [8]: inactive | inhibition [9]: 33% (inactive)

Clc1ccc(-c2nnc3sc(Cc4cccs4)nn23)cc1
cell count [1]: 671 | inhibition [1]: -3.4% (inactive) | inhibition [2]: -156% (inactive) | nuclei count [2]: 134% | z-score [3, 10]: 0.365 | z-score [3, 11]: -1.12 | z-score [3, 12]: -1.66 | inhibition [4]: 22.7% (inactive) | fluorescence slope [5]: -0.451 (inactive) | NADPH fluorescence slope [6]: -4.9e-05 (inactive) | slope [7]: 0.00474 (inactive) | outcome [8]: inactive | inhibition [9]: 19.8% (inactive)

COC(=O)c1ccccc1N1C(=O)[C@@H]2C(c3ccc(Br)cc3)=NO[C@@H]2C1=O
cell count [1]: 269 | inhibition [1]: -12.6% (inactive) | inhibition [2]: 0.3% (inactive) | nuclei count [2]: 89.9% | z-score [3, 10]: -0.914 | z-score [3, 11]: 2.06 | z-score [3, 12]: -1.22 | inhibition [4]: 1.75% (inactive) | fluorescence slope [5]: -0.458 (inactive) | NADPH fluorescence slope [6]: -7.9e-05 (inactive) | slope [7]: 0.00516 (inactive) | outcome [8]: inactive | inhibition [9]: -19.6% (inactive)

CC(C)C1=C2OC(N)=C(C#N)C(C#N)=C2C(C)CC1 (stereo unspecified)
cell count [1]: 361 | inhibition [1]: -6.8% (inactive) | inhibition [2]: -144% (inactive) | nuclei count [2]: 150% | z-score [3, 10]: 0.333 | z-score [3, 11]: 0.379 | z-score [3, 12]: 0.759 | inhibition [4]: 7.48% (inactive) | fluorescence slope [5]: -0.391 (inactive) | NADPH fluorescence slope [6]: -3.9e-05 (inactive) | slope [7]: 0.0063 (inactive) | outcome [8]: inactive | inhibition [9]: 13% (inactive)

COc1cccc(-c2nc(NCc3ccco3)c3ccccc3n2)c1O
cell count [1]: 550 | inhibition [1]: 3% (inactive) | inhibition [2]: -7.1% (inactive) | nuclei count [2]: 113% | z-score [3, 10]: 0.234 | z-score [3, 11]: 1.11 | z-score [3, 12]: 1.04 | inhibition [4]: -10.5% (inactive) | fluorescence slope [5]: -0.282 (inactive) | NADPH fluorescence slope [6]: -1.4e-05 (inactive) | slope [7]: 0.00506 (inactive) | outcome [8]: inactive | inhibition [9]: 14.5% (inactive)

COCCNc1oc(-c2ccc(Cl)cc2)nc1C#N
cell count [1]: 465 | inhibition [1]: -6.3% (inactive) | inhibition [2]: -25.2% (inactive) | nuclei count [2]: 161% | z-score [3, 10]: 1.04 | z-score [3, 11]: -0.285 | z-score [3, 12]: -0.188 | inhibition [4]: 2.46% (inactive) | fluorescence slope [5]: -0.17 (inactive) | NADPH fluorescence slope [6]: 9.3e-06 (inactive) | slope [7]: 0.00534 (inactive) | outcome [8]: inactive | inhibition [9]: 10.6% (inactive)

CC1(C)CN(O)CCN1O
cell count [1]: 325 | inhibition [1]: -5.3% (inactive) | inhibition [2]: -130% (inactive) | nuclei count [2]: 104% | z-score [3, 10]: -0.173 | z-score [3, 11]: -0.721 | z-score [3, 12]: -0.0914 | inhibition [4]: -10.1% (inactive) | fluorescence slope [5]: -0.452 (inactive) | NADPH fluorescence slope [6]: -1.8e-06 (inactive) | slope [7]: 0.00611 (inactive) | outcome [8]: inactive | inhibition [9]: 12% (inactive)

CN=c1sc2ccccc2n1CC(O)COc1ccccc1 (stereo unspecified)
cell count [1]: 462 | inhibition [1]: -11% (inactive) | inhibition [2]: -95.8% (inactive) | nuclei count [2]: 204% | z-score [3, 10]: -0.699 | z-score [3, 11]: 0.37 | z-score [3, 12]: 0.00223 | inhibition [4]: -0.624% (inactive) | fluorescence slope [5]: -0.362 (inactive) | NADPH fluorescence slope [6]: -2.9e-05 (inactive) | slope [7]: 0.00426 (inactive) | outcome [8]: inactive | inhibition [9]: -3.38% (inactive)

c1csc(-c2nn3c(C4CCCCC4)nnc3s2)c1
cell count [1]: 623 | inhibition [1]: -8.5% (inactive) | inhibition [2]: -52.2% (inactive) | nuclei count [2]: 155% | z-score [3, 10]: -1.83 | z-score [3, 11]: -0.584 | z-score [3, 12]: 2.62 | inhibition [4]: -15% (inactive) | fluorescence slope [5]: -0.426 (inactive) | NADPH fluorescence slope [6]: -0.00015 (inactive) | slope [7]: 0.00407 (inactive) | outcome [8]: inactive | inhibition [9]: 13.7% (inactive)
